Here are results for two molecules from ChEMBL document CHEMBL3046951, “Volatile constituents from the leaves of Callicarpa japonica Thunb. and their antibacterial activities” (2004).

Type in all cases: functional
Experiment [1] has as its system Listeria monocytogenes. Description: Antimicrobial activity against Listeria monocytogenes ATCC 19111 assessed as growth inhibition rate at 5.32 mg/l after 72 hr by spectrophotometry. The settings on record: ATCC 19111, 72 h, read-out: GI. The method, boiled down: (§1)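 L. monocytogenes was grown at 30 °C in tryptic soy broth, subcultured for 18 h, and exposed to pure volatile compounds (>95% purity). Growth was followed by Bioscreen C optical density every 24 h for 72 h against a 10% Tween 80 control.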

Experiment [2] concerns Vibrio parahaemolyticus. Description: Antimicrobial activity against Vibrio parahaemolyticus ATCC 33844 assessed as growth inhibition rate at 5.32 mg/l after 72 hr by spectrophotometry. As to conditions: ATCC 33844, 72 h, read-out: GI.
Experiment [3] relates to Escherichia coli. Description: Antimicrobial activity against Escherichia coli O157:H7 ATCC 43894 assessed as growth inhibition rate at 5.32 mg/l after 72 hr by spectrophotometry. The settings on record: O157:H7 ATCC 43894, 72 h, read-out: GI.
For experiment [4], the system named is Staphylococcus aureus. Description: Antimicrobial activity against Staphylococcus aureus ATCC 25923 assessed as growth inhibition rate at 5.32 mg/l after 72 hr by spectrophotometry. As to conditions: ATCC 25923, 72 h, read-out: GI.
Experiment [5] deals with Salmonella typhimurium. Briefly: Antimicrobial activity against Salmonella enterica subsp. enterica serovar Typhimurium ATCC 14028 assessed as growth inhibition rate at 5.32 mg/l after 72 hr by spectrophotometry. The settings on record: ATCC 14028, 72 h, read-out: GI.
The subject of experiment [6] is Bacillus cereus. Briefly: Antimicrobial activity against Bacillus cereus ATCC 11778 assessed as growth inhibition rate at 5.32 mg/l after 72 hr by spectrophotometry. As to conditions: ATCC 11778, 72 h, read-out: GI. The method in brief:
(§2)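 Pure volatile compounds (purity >95%; one at 90%) were tested against B. cereus ATCC 11778. The strain was grown at 30 °C in nutrient broth for 24 h, then subcultured for 18 h. Optical density was read in a Bioscreen C every 24 h for 72 h, with 10% Tween 80 as the control.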

The subject of experiment [7] is Listeria monocytogenes. Briefly: Antimicrobial activity against Listeria monocytogenes ATCC 19111 assessed as growth inhibition rate at 43.2 mg/l after 72 hr by spectrophotometry. As to conditions: ATCC 19111, 72 h, read-out: GI. The method, boiled down:
as §1

The test system of experiment [8] is Staphylococcus aureus. Description: Antimicrobial activity against Staphylococcus aureus ATCC 25923 assessed as growth inhibition rate at 43.2 mg/l after 72 hr by spectrophotometry. As to conditions: ATCC 25923, 72 h, read-out: GI.
Experiment [9] has as its system Vibrio parahaemolyticus. Description: Antimicrobial activity against Vibrio parahaemolyticus ATCC 33844 assessed as growth inhibition rate at 43.2 mg/l after 72 hr by spectrophotometry. As to conditions: ATCC 33844, 72 h, read-out: GI.
The test system of experiment [10] is Escherichia coli. Briefly: Antimicrobial activity against Escherichia coli O157:H7 ATCC 43894 assessed as growth inhibition rate at 43.2 mg/l after 72 hr by spectrophotometry. The settings on record: O157:H7 ATCC 43894, 72 h, read-out: GI.
Experiment [11] concerns Salmonella typhimurium. Description: Antimicrobial activity against Salmonella enterica subsp. enterica serovar Typhimurium ATCC 14028 assessed as growth inhibition rate at 43.2 mg/l after 72 hr by spectrophotometry. The settings on record: ATCC 14028, 72 h, read-out: GI. The method, boiled down: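 Salmonella Typhimurium ATCC 14028 grown in nutrient broth at 30 °C, precultured 24 h, then subcultured 1:100 for 18 h before testing. Single volatile compounds (>95% pure) were added. OD was read every 24 h over 72 h in a Bioscreen C, with 10% Tween 80 as the comparison control.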

Experiment [12] concerns Bacillus cereus. Briefly: Antimicrobial activity against Bacillus cereus ATCC 11778 assessed as growth inhibition rate at 43.2 mg/l after 72 hr by spectrophotometry. As to conditions: ATCC 11778, 72 h, read-out: GI. The method, boiled down: as §2

With `CCCCCC(O)CC` (configuration not stated) [3-OCTANOL], the inhibition of growth at 5.32 µg/mL with Listeria monocytogenes [1] was 21.5%; in the experiment with Vibrio parahaemolyticus [2], 70.7%; in the experiment on Escherichia coli [3], 8.9%; in the experiment on Staphylococcus aureus [4] it was 52.6%; in the experiment on Salmonella typhimurium [5], 20.6%; in the experiment with Bacillus cereus [6], 43%.

Consider `CC/C=C\CCO` [CIS-3-HEXENOL], for which the inhibition of growth at 43.2 µg/mL amounted to 10.3% in the experiment on Listeria monocytogenes [7]; 21.6% in the experiment with Staphylococcus aureus [8]; 73.7% in the experiment with Vibrio parahaemolyticus [9]; 41% with Escherichia coli [10]; 56.2% in the experiment with Salmonella typhimurium [11]; 14.3% in the experiment on Bacillus cereus [12].
